ChEMBL document CHEMBL4340551, “Design, synthesis and preliminary bioactivity studies of indomethacin derivatives as Bcl-2/Mcl-1 dual inhibitors” (Bioorg Med Chem, 2019)

Assays:
[1] = target: T1, Apoptosis regulator Bcl-2 (Homo sapiens, UniProt P10415); assay: Potency index, ratio of Ki for WL276 to Ki for test compound for inhibition of 5-FAM-tagged Bid-BH3 peptide binding to Bcl2 (unknown origin) by fluorescence polarization assay
Jurkat [2] = assay: Induction of apoptosis in human Jurkat cells assessed as viable cells level at 40 uM incubated for 48 hrs by annexin-V/FITC and propidium iodide staining based flow cytometry (reference value: 86.5%); type: functional
Jurkat [3] = assay: Induction of apoptosis in human Jurkat cells assessed as early apoptotic cells level at 40 uM incubated for 48 hrs by annexin-V/FITC and propidium iodide staining based flow cytometry (reference value: 7.02%); type: functional
Bcl-2-like protein 1 = Bcl-2-like protein 1 (Homo sapiens, UniProt Q07817); assay: Inhibition of 5-FAM-tagged Bid-BH3 peptide binding to Bcl-XL (unknown origin) by fluorescence polarization assay
Chain of Bcl-2-like protein 1 (Q07817 whole entry): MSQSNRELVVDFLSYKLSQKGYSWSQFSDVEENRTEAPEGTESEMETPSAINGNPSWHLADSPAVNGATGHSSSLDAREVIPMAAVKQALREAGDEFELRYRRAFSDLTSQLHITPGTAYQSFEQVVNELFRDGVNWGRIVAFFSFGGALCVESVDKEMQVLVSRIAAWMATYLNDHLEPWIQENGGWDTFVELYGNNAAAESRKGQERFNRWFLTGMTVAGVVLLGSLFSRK
Procedure, shortened: (§1)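 Competitive fluorescence polarization in which compounds displace labelled Bid-BH3 peptide from the Bcl-2 family protein, read as a fall in mP. IC50 taken from mP versus concentration. Ki calculated from IC50, Kd, and the peptide and protein concentrations.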

[4] = target: T1, Apoptosis regulator Bcl-2; assay: Inhibition of 5-FAM-tagged Bid-BH3 peptide binding to Bcl2 (unknown origin) by fluorescence polarization assay; settings: read-out: Ki
Jurkat [5] = assay: Induction of apoptosis in human Jurkat cells assessed as viable cells level at 20 uM incubated for 48 hrs by annexin-V/FITC and propidium iodide staining based flow cytometry (reference value: 86.5%); type: functional
[6] = target: T1, Apoptosis regulator Bcl-2; assay: Potency index, ratio of Ki for UMI77 to Ki for test compound for inhibition of 5-FAM-tagged Bid-BH3 peptide binding to Bcl2 (unknown origin) by fluorescence polarization assay
Jurkat [7] = assay: Induction of apoptosis in human Jurkat cells assessed as late apoptotic cells level at 40 uM incubated for 48 hrs by annexin-V/FITC and propidium iodide staining based flow cytometry (reference value: 6.29%); type: functional
[8] = target: Induced myeloid leukemia cell differentiation protein Mcl-1 (Homo sapiens, UniProt Q07820); assay: Inhibition of 5-FAM-tagged Bid-BH3 peptide binding to Mcl1 (unknown origin) by fluorescence polarization assay; procedure, shortened: as §1
Chain of Induced myeloid leukemia cell differentiation protein Mcl-1 (Q07820 whole entry): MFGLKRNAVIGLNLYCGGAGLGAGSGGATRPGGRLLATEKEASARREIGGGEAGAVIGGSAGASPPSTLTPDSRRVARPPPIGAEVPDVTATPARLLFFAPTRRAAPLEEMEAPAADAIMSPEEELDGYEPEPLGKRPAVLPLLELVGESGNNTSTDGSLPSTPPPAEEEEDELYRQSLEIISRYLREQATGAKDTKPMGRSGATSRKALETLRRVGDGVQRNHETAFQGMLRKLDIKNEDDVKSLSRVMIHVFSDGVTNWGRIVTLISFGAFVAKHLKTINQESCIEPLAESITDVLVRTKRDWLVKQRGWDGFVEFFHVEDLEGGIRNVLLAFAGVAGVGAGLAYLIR

Jurkat [9] = assay: Induction of apoptosis in human Jurkat cells assessed as late apoptotic cells level at 20 uM incubated for 48 hrs by annexin-V/FITC and propidium iodide staining based flow cytometry (reference value: 6.29%); type: functional
PC-3 = assay: Antiproliferative activity against human PC3 cells assessed as reduction in cell growth incubated for 48 hrs by MTT assay; type: functional, cell-based; settings: PC-3, 48 h
Procedure, shortened: (§2)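 PC-3, Jurkat and K562 cells grown in RPMI 1640 with 10% FBS at 37°C, 5% CO2. Cells seeded at 2000-4000 per well and left 8 h before compound addition at a range of concentrations. Exposure 48 h, then 0.5% MTT solution for 4 h. Formazan dissolved in DMSO and absorbance read at 570 nm. IC50 derived from concentrations and inhibitory ratios.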

Jurkat [10] = assay: Induction of apoptosis in human Jurkat cells assessed as early apoptotic cells level at 20 uM incubated for 48 hrs by annexin-V/FITC and propidium iodide staining based flow cytometry (reference value: 7.02%); type: functional
Jurkat [11] = assay: Induction of apoptosis in human Jurkat cells incubated for 48 hrs by annexin-V/FITC and propidium iodide staining based flow cytometry; type: functional, cell-based
Jurkat [12] = assay: Induction of apoptosis in human Jurkat cells assessed as necrotic cells level at 40 uM incubated for 48 hrs by annexin-V/FITC and propidium iodide staining based flow cytometry (reference value: 6.29%); type: functional
Jurkat [13] = assay: Antiproliferative activity against human Jurkat cells assessed as reduction in cell growth incubated for 48 hrs by MTT assay; type: functional, cell-based; procedure, shortened: as §2
Jurkat [14] = assay: Induction of apoptosis in human Jurkat cells assessed as necrotic cells level at 20 uM incubated for 48 hrs by annexin-V/FITC and propidium iodide staining based flow cytometry (reference value: 6.29%); type: functional
K562 = assay: Antiproliferative activity against human K562 cells assessed as reduction in cell growth incubated for 48 hrs by MTT assay; type: functional, cell-based; settings: K562, 48 h; procedure, shortened: as §2
Jurkat [15] = assay: Potency index, ratio of IC50 for WL276 to IC50 for test compound for antiproliferative activity against human Jurkat cells assessed as reduction in cell growth incubated for 48 hrs by MTT assay; type: functional

T1 sequence (P10415 whole entry): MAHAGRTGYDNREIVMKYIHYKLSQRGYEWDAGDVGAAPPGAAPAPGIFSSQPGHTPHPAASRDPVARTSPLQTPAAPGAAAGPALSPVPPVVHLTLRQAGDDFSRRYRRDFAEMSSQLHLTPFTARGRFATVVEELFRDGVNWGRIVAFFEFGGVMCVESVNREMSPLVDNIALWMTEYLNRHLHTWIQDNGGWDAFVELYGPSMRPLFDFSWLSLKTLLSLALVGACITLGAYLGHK

In the case of `COc1ccc2c(c1)c(CC(=O)N[C@@H](Cc1ccc(OCc3ccc(Br)cc3)cc1)C(=O)NS(=O)(=O)c1ccc(Cl)c([N+](=O)[O-])c1)c(C)n2C(=O)c1ccc(Cl)cc1`, the Ratio Ki [1] is reported as 2 to 3, the Activity (Jurkat [2]) is reported as 42.3% and the Activity (Jurkat [3]) is reported as 27.5%. For the same molecule, the Ki (Bcl-2-like protein 1) was “Not Active”, the Ki [4] was 0.44 µM and the Activity (Jurkat [5]) was 56.3%. It also gave a Ratio Ki [6] of 5 to 6, an Activity (Jurkat [7]) of 29.3% and a Ki [8] of 0.44 µM. For the same molecule, the Activity (Jurkat [9]) was 21.3%, the IC50 (PC-3) was 25.8 µM and the Activity (Jurkat [10]) was 21.8%. For the same molecule, the Activity (Jurkat [11]) was “Dose-dependent effect”, the Activity (Jurkat [12]) was 0.81% and the IC50 (Jurkat [13]) was 24.7 µM. The Activity (Jurkat [14]) was 0.51%, the IC50 (K562) was 35.9 µM and the “Ratio IC50” value (Jurkat [15]) was 2.
